According to ChEMBL document CHEMBL1136357, “2-arylaminothiazoles as high-affinity corticotropin-releasing factor 1 receptor (CRF1R) antagonists: synthesis, binding studies and behavioral efficacy” (Bioorg Med Chem Lett, 2003):
pKi: −log10 of the molar value.

Key:
[1] = target: T1, Corticotropin-releasing factor receptor 1 (Homo sapiens, UniProt P34998); assay: Binding affinity by displacement of [125I]Tyr-o-CRF from human corticotropin releasing factor receptor 1 expressed in IMR-32 human neuroblastoma cell.
T1 sequence (P34998 whole entry): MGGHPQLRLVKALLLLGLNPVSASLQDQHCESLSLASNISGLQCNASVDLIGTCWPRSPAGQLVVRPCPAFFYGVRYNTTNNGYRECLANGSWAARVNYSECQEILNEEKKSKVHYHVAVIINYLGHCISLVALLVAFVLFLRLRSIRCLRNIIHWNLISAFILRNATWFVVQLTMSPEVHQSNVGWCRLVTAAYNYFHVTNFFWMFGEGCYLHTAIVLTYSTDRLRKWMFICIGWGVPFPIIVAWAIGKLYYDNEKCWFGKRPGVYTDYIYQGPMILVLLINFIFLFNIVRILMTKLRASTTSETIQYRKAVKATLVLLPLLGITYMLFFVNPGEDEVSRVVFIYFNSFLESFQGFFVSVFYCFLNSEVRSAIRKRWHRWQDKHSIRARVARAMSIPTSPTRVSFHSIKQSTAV

Rattus norvegicus [2] = assay: Area under curve in rat plasma for 0-4 hr after peroral administration at 10 mg/kg; assay type: ADME, organism-based; design: time < 4 hr, dose 10 mg/kg, route oral; conditions: in vivo, po
How it was run: (§1)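 Rats were given the HCl salt at 10 mg/kg orally, and at 5 mg/kg intravenously in the same study. […] Half-life, clearance, volume of distribution and oral bioavailability (F) were derived from the same study.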

[3] = Ratio in brain to that of rat plasma for 2 hr after peroral administration at 10 mg/kg; assay type: ADME, organism-based; design: dose 10 mg/kg, route oral; conditions: po, read-out: B/P; how it was run: as §1
IMR-32 = assay: Compound was tested for its ability to inhibit CRF stimulatedcAMP production in IMR-32 cells.; assay type: functional, Homo sapiens
[4] = Oral bioavailability in rat after […]; assay type: ADME, organism-based; conditions: in vivo
[5] = Plasma clearance in rat after intravenous administration at 5 mg/kg concentration
Rattus norvegicus [6] = assay: Area under curve in rat plasma for 0-4 hr after peroral administration at 10 mg/kg; conditions: in vivo, po
[7] = Half-life in rat after intravenous administration at 5 mg/kg concentration; conditions: in vivo
[8] = Plasma clearance in rat after peroral administration at 10 mg/kg concentration; assay type: ADME, organism-based; how it was run: as §1
[9] = Oral bioavailability in rat after peroral administration at 10 mg/kg; assay type: ADME, organism-based; conditions: in vivo; how it was run: as §1
Rattus norvegicus [10] = assay: Volume distribution in rat after peroral administration at 10 mg/kg; assay type: ADME, organism-based; design: dose 10 mg/kg, route oral; conditions: in vivo, po; how it was run: as §1
Rattus norvegicus [11] = assay: Volume distribution in rat after intravenous administration at 5 mg/kg; conditions: in vivo
[12] = Half-life in rat after peroral administration at 10 mg/kg concentration; assay type: ADME, organism-based; conditions: in vivo; how it was run: as §1
[13] = Ratio in brain to that of rat plasma for 2 hr after […]; assay type: ADME, organism-based; design: route oral; conditions: po, read-out: B/P

**Q.** With CCCN(Cc1sc(Nc2c(Cl)cc(C(F)(F)F)cc2Cl)nc1C(F)(F)F)CC1CC1 as the molecule, how does the pKi [1] read?
**A.** 7.55

**Q.** With CCCN(Cc1sc(N(CC)c2c(C)cc(C)cc2Cl)nc1C(F)(F)F)CC1CC1 as the molecule, how does the pKi [1] read?
**A.** 7.17

**Q.** With CCCN(CCC)C(=O)c1sc(Nc2c(Cl)cc(Cl)cc2Cl)nc1C as the molecule, how does the pKi [1] read?
**A.** 6.09

**Q.** With CCCN(Cc1sc(Nc2ccc(OC)cc2OC)nc1C(F)(F)F)CC1CC1 as the molecule, how does the pKi [1] read?
**A.** 5.29

**Q.** With CCCN(Cc1sc(Nc2c(C)cc(Cl)cc2C)nc1C(F)(F)F)CC1CC1 as the molecule, how does the pKi [1] read?
**A.** 7.14

**Q.** With CCCN(CC1CC1)C(=O)c1sc(Nc2c(Cl)cc(Cl)cc2Cl)nc1CC as the molecule, how does the pKi [1] read?
**A.** 4.96

**Q.** With CCCN(Cc1sc(Nc2c(C)cc(C)cc2Cl)nc1C(F)(F)F)CC1CC1 as the molecule, how does the pKi [1] read?
**A.** 7.64

**Q.** With CCCN(CC1CC1)C(=O)c1sc(Nc2c(Cl)cc(Cl)cc2Cl)nc1C as the molecule, how does the pKi [1] read?
**A.** 6.44

**Q.** With CCCN(Cc1sc(Nc2c(CC)cccc2CC)nc1C(F)(F)F)CC1CC1 as the molecule, how does the pKi [1] read?
**A.** < 4.40

**Q.** With CCCN(Cc1sc(Nc2c(C)cc(C)cc2Br)nc1C(F)(F)F)CC1CC1 as the molecule, how does the pKi [1] read?
**A.** 7.68

**Q.** With CCCN(Cc1sc(N(CC)c2ccc(C(C)C)cc2Br)nc1C(F)(F)F)CC1CC1 as the molecule, how does the pKi [1] read?
**A.** 7.25

**Q.** With CCCN(Cc1sc(Nc2ccc(C(C)C)cc2Br)nc1C(F)(F)F)CC1CC1 as the molecule, how does the pKi [1] read?
**A.** 5.54

**Q.** For CCCN(Cc1sc(Nc2c(Cl)cc(Cl)cc2Cl)nc1C(F)(F)F)CC1CC1, which AUC (Rattus norvegicus [2]) is on record?
**A.** 1730 ng·h/mL

**Q.** What about the Kp at 2 h [3] of the same molecule?
**A.** 2

**Q.** What about the Inhibition (IMR-32) of the same molecule?
**A.** 90%

**Q.** What about the bioavailability [4] of the same molecule?
**A.** 9%

**Q.** What about the clearance [5] of the same molecule?
**A.** 16 mL/min/kg

**Q.** What about the AUC (Rattus norvegicus [6]) of the same molecule?
**A.** 1730 ng·h/mL

**Q.** What about the half-life [7] of the same molecule?
**A.** 7.6 h

**Q.** What about the CL/F [8] of the same molecule?
**A.** 16 mL/min/kg

**Q.** What about the bioavailability [9] of the same molecule?
**A.** 9%

**Q.** And the Vd (Rattus norvegicus [10])?
**A.** 1.1 L/kg

**Q.** And the Vd (Rattus norvegicus [11])?
**A.** 1.1 L/kg

**Q.** And the half-life [12]?
**A.** 7.6 h

**Q.** What about the Kp at 2 h [13] of the same molecule?
**A.** 2

**Q.** With CCCN(Cc1sc(N(C)c2c(C)cc(C)cc2Cl)nc1C(F)(F)F)CC1CC1 as the molecule, how does the pKi [1] read?
**A.** 7.00

**Q.** With CCCN(Cc1sc(Nc2c(Br)cc(Br)cc2Br)nc1C(F)(F)F)CC1CC1 as the molecule, how does the pKi [1] read?
**A.** 8.11

**Q.** With CCCN(CC1CC1)c1nc(C)nc(Nc2c(Cl)cc(Cl)cc2Cl)c1Cl as the molecule, how does the pKi [1] read?
**A.** 7.70

**Q.** With CCCN(Cc1sc(Nc2c(Br)cc(C)cc2Br)nc1C(F)(F)F)CC1CC1 as the molecule, how does the pKi [1] read?
**A.** 7.55

**Q.** With CCCN(Cc1sc(Nc2c(C)cc(Cl)cc2Cl)nc1C(F)(F)F)CC1CC1 as the molecule, how does the pKi [1] read?
**A.** 7.80

**Q.** With CCCN(Cc1sc(Nc2c(C)cc(C)cc2C)nc1C(F)(F)F)CC1CC1 as the molecule, how does the pKi [1] read?
**A.** 7.22

**Q.** With COCCN(CCOC)C(=O)c1sc(Nc2c(Cl)cc(Cl)cc2Cl)nc1C as the molecule, how does the pKi [1] read?
**A.** 4.29

**Q.** With CCN(CCOC)C(=O)c1sc(Nc2c(Cl)cc(Cl)cc2Cl)nc1C as the molecule, how does the pKi [1] read?
**A.** 4.80

**Q.** With CCCN(CC1CC1)C(=O)c1sc(Nc2c(Cl)cc(Cl)cc2Cl)nc1C(F)(F)F as the molecule, how does the pKi [1] read?
**A.** 4.51

**Q.** With CCN(CC)C(=O)c1sc(Nc2c(Cl)cc(Cl)cc2Cl)nc1C as the molecule, how does the pKi [1] read?
**A.** 5.30
